Results on 5 compounds are retold here after publication PMC4104214 (Nuclear medicine and biology, 2014).

The term IC50 denotes the concentration at which inhibition is half-maximal.

For data set [1], the system named is hFAAH. The note with it: read-out: hFAAH IC50; human enzyme; cited from earlier work.
Data set [2] has as its system hMAGL. Conditions: read-out: hMAGL IC50; human enzyme; cited from earlier work.
For data set [3], the system named is MAGL. In words: Ex vivo blood radioactivity retention and pharmacological blocking in mice. On the set-up: species or system mouse (male C57BL/6). The essentials:
(§1)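 They were killed at 2 and 40 min. The blocking group got matching unlabeled inhibitor (2.0 mg/kg ip, 5% DMSO/5% Tween80 saline) 30 min before and was killed at 40 min. Trunk blood and whole brain were weighed and gamma-counted, decay-corrected to injection. Results given as SUV, mean ± SD, Student t-test.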

Data set [4] concerns the target T1, MAGL (Mus musculus, UniProt O35678).
T1 sequence (O35678 1-303): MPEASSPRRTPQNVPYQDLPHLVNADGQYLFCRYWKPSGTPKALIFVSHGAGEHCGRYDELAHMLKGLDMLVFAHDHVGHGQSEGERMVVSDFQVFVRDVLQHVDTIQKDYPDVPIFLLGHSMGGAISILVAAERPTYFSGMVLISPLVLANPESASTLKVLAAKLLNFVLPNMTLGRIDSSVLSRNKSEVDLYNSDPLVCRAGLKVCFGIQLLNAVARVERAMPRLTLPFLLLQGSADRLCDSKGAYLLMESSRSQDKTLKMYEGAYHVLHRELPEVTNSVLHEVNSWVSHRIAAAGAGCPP
In words: Ex vivo whole brain uptake and pharmacological blocking in mice. Also noted: species or system mouse (male C57BL/6). The note with it: for whole brain uptake: conscious mice, iv tail vein, 2 and 40 min post injection. The method in brief:
as §1

Data set [5] addresses T2, MAGL (Rattus norvegicus, UniProt Q8R431).
T2 sequence (Q8R431 1-303): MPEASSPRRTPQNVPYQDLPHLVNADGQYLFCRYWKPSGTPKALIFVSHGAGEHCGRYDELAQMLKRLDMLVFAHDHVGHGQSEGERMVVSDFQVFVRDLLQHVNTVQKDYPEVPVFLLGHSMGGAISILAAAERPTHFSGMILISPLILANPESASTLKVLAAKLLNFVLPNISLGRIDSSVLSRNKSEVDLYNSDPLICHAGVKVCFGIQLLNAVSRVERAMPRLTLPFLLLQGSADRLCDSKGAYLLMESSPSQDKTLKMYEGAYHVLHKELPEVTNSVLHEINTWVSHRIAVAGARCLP
In words: Ex vivo brain uptake and pharmacological blocking in rats. Also noted: species or system rat (male Sprague-Dawley). The essentials: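 Restrained conscious male Sprague-Dawley rats (330–370 g, n = 4/group) received 28–34 MBq of tracer (208 GBq/μmol) in 0.3 mL 5% Tween80 buffered saline via warm-water-dilated tail vein. They were decapitated at 2 and 40 min. The blocking group was pretreated with unlabeled inhibitor (2 mg/kg ip, 5% DMSO/5% Tween80 saline) and killed at 40 min. Cortex, cerebellum, hypothalamus and rest of brain were weighed and gamma-counted, decay-corrected against dose standards. Injected dose was corrected for tail residue.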

For the compound `O=C(N1CCC(C(c2ccc3c(c2)OCO3)c2ccc3c(c2)OCO3)CC1)n1cncn1` [compound 18], the IC50 was 4800 nM in data set [1] and 0.36 nM in data set [2].

Regarding `O=C(N1CCN(C(c2ccccc2)c2ccccc2)CC1)n1nnc2ccccc21` [compound 12], the IC50 in data set [1] was 562 nM.

Regarding `O=C(OC(C(F)(F)F)C(F)(F)F)N1CCC(C(O)(c2ccc3c(c2)OCO3)c2ccc3c(c2)OCO3)CC1` [compound 7], the IC50 was > 50000 nM in data set [1] and 5.9 nM in data set [2].

Regarding `O=[11C](N1CCC(C(c2ccc3c(c2)OCO3)c2ccc3c(c2)OCO3)CC1)n1cncn1` [[^11C]18], in data set [3] (iv tail vein, 2 and 40 min post injection), the retention in blood is 1.1–1.5 SUV. For the same compound, in data set [3] (unlabeled inhibitor 2 mg/kg ip 30 min before radiotracer, 40 min post injection), the “reduction of blood binding upon pharmacological blockade” value is listed as 71%. The whole brain uptake in data set [4] is reported as 0.65–0.82 SUV. The “reduction of brain retention in blocked group” value in data set [4] (mice, unlabeled inhibitor 2 mg/kg ip 30 min before radiotracer, 40 min post injection, p < 0.05) is 42%. For the same compound, the “specific to non-specific binding ratio” value in data set [4] (mouse brain, estimated from 42% reduction in blocked group) is reported as 0.71.

As for `O=[11C](OC(C(F)(F)F)C(F)(F)F)N1CCC(C(O)(c2ccc3c(c2)OCO3)c2ccc3c(c2)OCO3)CC1` [[^11C]7], the whole brain uptake in data set [4] was 0.34–0.67 SUV. Further, the “attenuation of brain uptake by pretreatment with unlabeled compound” value in data set [4] (mice, unlabeled inhibitor 2 mg/kg ip 30 min before radiotracer, 40 min post injection) is “not significantly attenuated”. In data set [5] (conscious rats, iv tail vein, 2 and 40 min post injection, brain regions), the brain radioactivity uptake was 0.44–0.71 SUV. Also, in data set [5] (rats, unlabeled 7 2 mg/kg ip before radiotracer, 40 min post injection), the “blocking of brain uptake by pretreatment with unlabeled inhibitor” value is recorded as “not blocked by pretreatment with unlabeled 7”.
